Screening data (PubChem BioAssay)
Hits are enriched below; roughly 2.5% of the tested compounds scored in any of these assays.
ERAP1 HTS inh: human ERAP1 aminopeptidase inhibitors, primary screen, biochemical, single point, plate reader; Endoplasmic reticulum aminopeptidase 1 (Homo sapiens), Q9NZ08; recombinant ERAP1, Leu-AMC fluorescence, 60 min; inhibition, % at 10.7 µM; 0.15% of 340,000 active; AID 652197, 2013;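 active = mean replicate inhibition of at least 30%, or all replicates individually reaching that 30% level; inactive = mean below 30% and not every replicate reaching it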
E-selectin induc: E-selectin induction in HUVECs, primary screen, imaging, HUVEC, immunofluorescence imaging, single point; 0.37% of 260,000 active; normalized: neutral wells 0, TNF-alpha wells 100; activation, % at 7.58 µM;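 active = mean E-selectin-positive cell signal at least 10% of the positive control, reached in at least 60% of replicates, without over 20% cell loss; inconclusive = no rule given, readout overlaps actives, possibly toxicity-flagged; inactive = the rest, including those meeting only one limit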
Target sequence (P16581 whole entry, looked up): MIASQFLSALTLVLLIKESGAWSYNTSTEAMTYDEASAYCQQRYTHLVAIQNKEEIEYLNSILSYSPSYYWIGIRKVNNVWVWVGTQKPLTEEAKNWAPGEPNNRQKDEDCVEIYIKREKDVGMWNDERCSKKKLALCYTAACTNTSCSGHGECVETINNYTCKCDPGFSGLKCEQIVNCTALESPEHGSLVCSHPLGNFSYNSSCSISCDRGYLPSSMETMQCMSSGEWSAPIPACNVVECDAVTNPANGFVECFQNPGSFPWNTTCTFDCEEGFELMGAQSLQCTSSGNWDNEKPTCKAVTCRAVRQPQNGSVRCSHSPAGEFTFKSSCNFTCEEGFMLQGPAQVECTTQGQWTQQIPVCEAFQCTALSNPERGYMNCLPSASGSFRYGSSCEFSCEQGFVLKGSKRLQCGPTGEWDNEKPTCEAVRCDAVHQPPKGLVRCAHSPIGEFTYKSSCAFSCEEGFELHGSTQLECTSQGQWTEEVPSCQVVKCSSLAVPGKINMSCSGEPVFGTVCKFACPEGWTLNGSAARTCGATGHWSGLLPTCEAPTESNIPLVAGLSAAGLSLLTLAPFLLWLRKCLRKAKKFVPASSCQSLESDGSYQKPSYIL
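Assay system: HUVEC primary endothelial cells. Input: 3,000 HUVEC seeded per well. Doses: one compound dose added by pin transfer. Read-out basis: % PE-positive cells. Benchmarks: TNF-alpha high, DMSO low. Detection: immunofluorescence imaging. Buffer or medium: EGM-2, gelatin.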
SIRT5 inh: SIRT5 desuccinylase inhibitors, primary screen, biochemical, fluorescence imaging, single point, set 5; NAD-dependent protein deacylase sirtuin-5, mitochondrial (Homo sapiens), Q9NXA8; Purified SirT5, succinyl-peptide AMC, trypsin-coupled fluorescence; inhibition, % at 15 µM; 1.1% of 330,000 active; in the data active = inhibition above about 15%; inconclusive = no clear call, values can overlap the other calls
PglD DTNB: C. jejuni PglD acetyltransferase inhibitors, primary screen, biochemical, DTNB colorimetric, single point | 0.098% of 360,000 active | purified PglD enzyme, DTNB colorimetric CoA detection | UDP-N-acetylbacillosamine N-acetyltransferase PglD (Campylobacter jejuni) | inhibition, % at 12.5 µM; in the data active = inhibition above about 16%, passing the limit was not always enough; inconclusive = no clear call, values can overlap the other calls
DENV2 CPE: inhibitors of DENV2 cytopathic effect, primary screen, cell-based, plate reader, single concentration. DENV2-infected cells, cytopathic effect rescue. CPE inhibition, % at 9.99 µM. 1.7% of 350,000 active. AID 651640, 2012; in the data active = CPE inhibition above about 20%, passing the limit was not always enough; inconclusive = no clear call, values can overlap the other calls; tested in BHK-21 cells
Hits are given with their value; 0 = inactive; ? = inconclusive; - = no result shown; ! = not active in a repeat.

SMILES	ERAP1 HTS inh	E-selectin induc	SIRT5 inh	PglD DTNB	DENV2 CPE
CC(C)NC(=O)Nc1ccc2c(c1)CC(=O)N([C@@H](C)CO)C[C@H](C)[C@H](CN(C)Cc1ccc(Oc3ccccc3)cc1)O2	0	0	0	0	0
CC(C)(C)OC(=O)N1CCCC(C(=O)Nc2cccc(C(=O)NCCc3ccccc3)c2)C1 (stereo not drawn)	0	0	0	0	0
CC(C)(C)OC(=O)CNC(=O)c1[nH]cnc1C(=O)N[C@@H](Cc1ccccc1)C(=O)OC(C)(C)C	0	0	0	0	54
CCCCCCCCN1C(=O)[C@@H](CC(=O)N2CCC(c3ccccc3)CC2)C[C@@]2(C(=O)OC)C1=C[C@H](C(C)(C)C)O[C@@H]2C	0	0	-	-	0
CCCC(=O)Nc1ccc2c(c1)C(=O)N(C)C[C@@H](OC)[C@H](C)CN(C(=O)CN1CCOCC1)[C@H](C)CO2	0	0	0	0	0
C/C(=N/NC(=O)CNc1ccc(C)cc1)c1ccc(Br)s1	0	-	0	0	0
Cc1cc(=O)n2c(ccc3ccccc32)c1C#N	-	-	-	0	-
COc1ccccc1-c1ccc([C@H]2[C@H]3CN(C(=O)c4ccncc4)CCCCN3[C@H]2CO)cc1	0	0	0	0	22
COC(=O)C(=O)C1CCc2c(Cl)cc(OC)c(OC)c2C1=O (stereo not drawn)	0	-	0	-	64.7
CC(C)Oc1ccc(S(=O)(=O)N2CCOCC2)cc1NC(=O)c1cc([N+](=O)[O-])ccc1N1CCOCC1	0	0	0	0	72
O=C(O)C[C@@H]1CC[C@@H](NC(=O)c2ccncc2)[C@@H](CO)O1	0	0	0	0	0
N#CC(C#N)=NNc1ccc([N+](=O)[O-])cc1	-	0	-	-	0
CCOC(=O)C1C(c2ccc(O)c(OC)c2)NC(=O)NC1(O)C(F)(F)F (stereo not drawn)	0	-	0	0	0
Cc1ccccc1NC(=O)N1CCC(NC(=O)C2CCCCC2)CC1	0	0	0	0	0
C[C@@H]1CCCCO[C@H](CN(C)Cc2ccccc2)[C@@H](C)CN([C@@H](C)CO)C(=O)c2cc(NC(=O)Nc3ccc(C(F)(F)F)cc3)ccc2O1	0	0	0	0	0
CC(C)(C)OC(=O)CNC(=O)c1nc[nH]c1C(=O)NCc1ccc(CNC(=O)OC(C)(C)C)cc1	0	-	0	0	0
C[C@H](CO)N1C[C@H](C)[C@@H](CN(C)C(=O)NC2CCCCC2)OCCCC[C@H](C)Oc2ccc(NC(=O)Nc3ccc(C(F)(F)F)cc3)cc2C1=O	0	0	0	0	?
Cc1cccc(C)c1NC(=O)C(c1ccccc1)N1CCC(Cc2ccccc2)CC1 (stereo not drawn)	0	0	0	0	0
Cc1ccc(C)c(S(=O)(=O)N2CCCCC2CCNC(=O)C(=O)NCCc2ccco2)c1 (stereo not drawn)	0	61.5	0	0	0
COc1ccccc1S(=O)(=O)N[C@H]1CC[C@@H](CC(=O)NCc2cccc(F)c2)O[C@H]1CO	0	0	0	0	0
Cc1ccc(C(=O)c2c3ccc([N+](=O)[O-])cc3[n+]([O-])n2CCCC(N)=O)cc1	0	0	-	0	70
C[C@H](CO)N1C[C@H](C)[C@H](CN(C)C(=O)Nc2ccc3c(c2)OCO3)OCCCC[C@H](C)Oc2ccc(NC(=O)Nc3cccc4ccccc34)cc2C1=O	0	0	0	0	0
CN(c1ccccc1)S(=O)(=O)c1cc(C(=O)Nc2ccccc2N2CCOCC2)ccc1Cl	0	-	0	0	0
CCOc1c2ccc(C(=O)NCc3ccc4c(c3)OCO4)cc2nn1CC	0	0	0	0	32
COc1cc(-c2ccc(Nc3ccccc3C(=O)O)c(OC)c2)ccc1Nc1ccccc1C(=O)O	0	0	30	0	0
SMILES	ERAP1 HTS inh	E-selectin induc	SIRT5 inh	PglD DTNB	DENV2 CPE
CC(C)C(=O)OCC(=O)Nc1ccc(N=Nc2ccccc2)cc1	0	-	0	0	0
COc1ccc(N2CCN(C(=O)c3cccc(NC4=NC5CS(=O)(=O)CC5S4)c3)CC2)cc1 (stereo not drawn)	0	53	0	0	0
C/C=C/c1ccc2c(c1)O[C@@H](CN(C)Cc1cccc(F)c1)[C@@H](C)CN([C@H](C)CO)S2(=O)=O	0	0	0	0	0
Cc1cccc(-c2ccc(C3[C@@H]4CN(C(=O)C5CCCC5)C[C@H]3N4)cc2)c1 (stereo partly drawn)	0	0	0	-	0
O=C(c1ccccc1F)N1CCC2CC1c1cc(N3CCCCC3)ccc12 (stereo not drawn)	0	-	0	0	42
O=C(O)c1cc(Nc2cc(Cl)c3nonc3c2[N+](=O)[O-])ccc1O	36	0	0	0	0
CC(C)NC(=O)Nc1ccc2c(c1)C(=O)N([C@@H](C)CO)C[C@@H](C)[C@H](CN(C)C(=O)Nc1ccc3c(c1)OCO3)O2	0	0	0	0	28
O=C1ON=C(c2ccccc2)/C1=C/c1ccco1	0	-	20	0	0
COc1cccc(NC(=O)Nc2ccc3c(c2)OC[C@H](C)NC[C@@H](C)[C@H](OC)CN(C)C3=O)c1	0	0	0	0	22.2
C[C@@H]1CN([C@H](C)CO)S(=O)(=O)c2ccc(/C=C/c3ccccc3)cc2O[C@@H]1CN(C)C(=O)c1ccccc1	0	0	0	0	?
CCSc1ccc([C@@H]2[C@@H]3C(=O)N(CC)C(=O)[C@@H]3[C@]3(C(=O)OC)CCCCN23)cc1OC	-	0	-	0	0
C[C@H](CO)N1C[C@H](C)[C@H](CN(C)C(=O)Nc2ccccc2)Oc2ncc(C#CC(C)(C)O)cc2C1=O	0	0	0	0	26.0
OCC[C@H]1C[C@@H](O)[C@H](O)[C@@]2(CCCO2)O1	0	0	0	0	59
COc1ccc(S(=O)(=O)N2CCC(C(=O)N3CCCC3)CC2)cc1	-	-	-	0	-
O=C(Nc1ccccc1)C1=C[C@H](C2CC2)C[C@H](OCCCCO)O1	0	0	0	0	24!
C[C@H]1CN([C@@H](C)CO)C(=O)Cc2cc(NS(=O)(=O)c3cccs3)ccc2O[C@H]1CN(C)Cc1ccc2c(c1)OCO2	0	0	0	0	104
COCC(=O)Nc1ccc2c(c1)OC[C@H](C)N(CC1CC1)C[C@@H](C)[C@@H](OC)CN(C)C2=O	-	0	20	0	0
COc1ccc(S(=O)(=O)Nc2ccc3c(c2)C(=O)N([C@@H](C)CO)C[C@@H](C)[C@@H](CN(C)Cc2ccc(Oc4ccccc4)cc2)O3)cc1	0	0	35.0	0	0
C[C@@H]1CN([C@@H](C)CO)C(=O)c2cc(NC(=O)Cn3cnnn3)ccc2O[C@H]1CN(C)S(=O)(=O)c1ccc(F)cc1	0	0	0	0	0
